According to ChEMBL document CHEMBL5385958, “Psammaplin A and Its Analogs Attenuate Oxidative Stress in Neuronal Cells through Peroxisome Proliferator-Activated Receptor γ Activation” (J Nat Prod, 2024):
The source made the active and inactive calls. The rule behind the calls is not given here.

What was measured:
[1] = biological target: T1, Peroxisome proliferator-activated receptor gamma (Homo sapiens) (UniProt P37231); test: Activation of PPARgamma in human SH-SY5Y cells assessed as increase in PPARgamma nucleus translocation at 0.001 uM incubated for 6 hrs by Western blot analysis; type: cell-based; details: filed as activator
T1 sequence (whole entry): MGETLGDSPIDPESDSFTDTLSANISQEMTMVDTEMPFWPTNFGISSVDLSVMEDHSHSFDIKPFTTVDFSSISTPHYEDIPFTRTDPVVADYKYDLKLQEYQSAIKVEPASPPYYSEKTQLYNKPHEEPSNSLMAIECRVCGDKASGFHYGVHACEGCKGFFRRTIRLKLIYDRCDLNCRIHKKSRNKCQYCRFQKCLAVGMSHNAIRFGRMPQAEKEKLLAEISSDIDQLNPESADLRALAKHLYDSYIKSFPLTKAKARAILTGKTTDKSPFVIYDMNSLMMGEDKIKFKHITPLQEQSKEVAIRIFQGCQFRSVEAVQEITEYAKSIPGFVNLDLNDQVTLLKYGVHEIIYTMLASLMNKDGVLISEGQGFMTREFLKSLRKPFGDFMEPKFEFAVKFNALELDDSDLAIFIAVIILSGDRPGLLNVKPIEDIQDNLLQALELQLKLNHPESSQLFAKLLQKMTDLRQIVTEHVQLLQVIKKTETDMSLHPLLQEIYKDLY
Method in brief: (§1)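 Western blot on SH-SY5Y cells (1 × 10^6/well) treated 6 h, with or without 150 μM H2O2. Hypotonic lysis gave cytosolic fraction; nuclear extraction buffer gave nuclear fraction. 10 μg nuclear or 15 μg cytosolic protein per lane, anti-PPARγ 1:1000. Bands normalized to lamin B1 (nuclear) or actin (cytosolic); translocation expressed as nuclear/cytosolic ratio. Three replicates in duplicate.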

[2] = biological target: T1, Peroxisome proliferator-activated receptor gamma (Homo sapiens); test: Activation of PPARgamma in human SH-SY5Y cells assessed as increase in Nrf2 mRNA expression level at 0.001 uM incubated for 6 hrs by qPCR analysis; type: cell-based; details: filed as activator
Method in brief: (§2)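 SH-SY5Y cells (1 × 10^6/well, 24 h attachment) exposed to test agent alone for 6 h. RNA extracted, cDNA made with oligo-dT primers, SYBR Green qPCR for CAT, GPx1, Nrf2 or SOD1. Expression normalized to RPLP0 and calculated by ΔΔCt against untreated control calibrator. Three independent replicates performed in triplicate; rosiglitazone 10 μM as positive control.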

[3] = tested on: SH-SY5Y; test: Antioxidant activity in human SH-SY5Y cells assessed as protection against H2O2 induced loss of cell viability at 0.001 to 0.1 uM incubated for 6 hrs in presence of H2O2 by MTT assay; type: functional, cell-based; details: dose 0.001-0.1 µM
Method in brief: (§3)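 Neuroprotection by MTT: SH-SY5Y cells (5 × 10^4/well) cotreated 6 h with agent plus 150 μM H2O2; vitamin E 25 μM as positive control. Cells washed with Locke's buffer, given 500 μg/mL MTT for 1 h at 37 °C, solubilized with 5% SDS, absorbance read at 595 nm. Saponin 1 mg/mL death control subtracted. Triplicate, three independent times.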

[4] = tested on: SH-SY5Y; test: Inhibition of mPTP opening in human SH-SY5Y cells assessed as decrease in cyclophilin D protein expression at 0.001 uM incubated for 6 hrs by Western blot analysis; type: cell-based
Method in brief: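 15 μg cytosolic protein run on 4–20% SDS-PAGE, probed with anti-cyclophilin antibody 1:1000, bands normalized to actin. Three replicates in duplicate; percentage of untreated or H2O2 control.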

[5] = biological target: T1, Peroxisome proliferator-activated receptor gamma (Homo sapiens); test: Activation of PPARgamma in human SH-SY5Y cells at 1 uM incubated for 6 hrs relative to control; type: cell-based; details: filed as activator
Method in brief: (§4)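 Nuclear extracts from SH-SY5Y cells (1 × 10^6/well) treated 6 h with 0.001–1 μM agent; rosiglitazone 10 μM as positive control. PPARγ DNA-binding activity measured by ELISA-type transcription factor kit. Absorbance corrected by Bradford protein content and expressed as percentage of control cells. Three independent experiments.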

[6] = biological target: T1, Peroxisome proliferator-activated receptor gamma (Homo sapiens); test: Activation of PPARgamma in human SH-SY5Y cells assessed as increase in glutathione peroxidase 1 mRNA expression incubated for 6 hrs by qPCR analysis; type: cell-based; details: filed as activator; method in brief: as §2
[7] = tested on: SH-SY5Y; test: Antioxidant activity in human SH-SY5Y cells assessed as recovery of H2O2 decreased GSH level at 1 uM incubated for 30 min by fluorescence based microplate reader assay relative to control (reference value: 83 +/- 2%); type: functional; design: scale not given: the % may be the effect or the level left; details: 0.5 h
[8] = biological target: T1, Peroxisome proliferator-activated receptor gamma (Homo sapiens); test: Activation of PPARgamma in H2O2 induced human SH-SY5Y cells assessed as increase in PPARgamma nucleus translocation incubated for 6 hrs by Western blot analysis; type: cell-based; details: filed as activator; method in brief: as §1
[9] = biological target: T1, Peroxisome proliferator-activated receptor gamma (Homo sapiens); test: Activation of PPARgamma in H2O2 induced human SH-SY5Y cells assessed as increase in catalase mRNA expression level incubated for 6 hrs by qPCR analysis; type: cell-based; details: filed as activator
Method in brief: (§5)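 qPCR on SH-SY5Y cells (1 × 10^6/well, attached 24 h) given test agent together with 150 μM H2O2 for 6 h. Total RNA extracted, reverse transcribed with oligo-dT, amplified with SYBR Green and gene-specific primers (CAT, SOD1, GPx1). RPLP0 used as internal normalizer; ΔΔCt relative to H2O2-control calibrator. Three independent replicates in triplicate; rosiglitazone 10 μM as positive control.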

[10] = biological target: T1, Peroxisome proliferator-activated receptor gamma (Homo sapiens); test: Activation of PPARgamma in H2O2 induced human SH-SY5Y cells assessed as increase in glutathione peroxidase 1 mRNA expression incubated for 6 hrs by qPCR analysis; type: cell-based; details: filed as activator; method in brief: as §5
[11] = tested on: SH-SY5Y; test: Cytotoxicity against human SH-SY5Y cells assessed as reduction in cell viability at 0.001 to 1 uM incubated for 24 hrs by MTT assay; type: toxicity, cell-based; details: dose 0.001-1 µM
Method in brief: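 MTT viability of SH-SY5Y cells (5 × 10^4/well) after 24 h exposure to 0.001, 0.01, 0.1 and 1 μM. 500 μg/mL MTT for 1 h at 37 °C after Locke's buffer wash; SDS solubilization; absorbance at 595 nm with 1 mg/mL saponin blank subtracted. DMSO vehicle below 0.5%. Triplicate, three independent times.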

[12] = tested on: SH-SY5Y; test: Antioxidant activity in human SH-SY5Y cells assessed as reversal of H2O2 induced mitochondrial membrane depolarization at 0.001 to 0.1 uM incubated for 6 hrs by TMRM staining based microplate reader analysis; type: functional, cell-based; details: dose 0.001-0.1 µM
Method in brief: (§6)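 SH-SY5Y cells (5 × 10^4/well) cotreated with agent and 150 μM H2O2 for 6 h, then loaded with 1 μM TMRM for 30 min at 37 °C. Cells lysed with 50% H2O/DMSO; fluorescence read at 535/590 nm. Vitamin E 25 μM as positive control. Data expressed as percentage of untreated control cells. Triplicate, three independent times.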

[13] = tested on: SH-SY5Y; test: Inhibition of H2O2 induced ROS release in human SH-SY5Y cells at 1 uM incubated for 6 hrs by carboxy-H2DCFDA staining based assay; type: functional; design: scale not given: the % may be the effect or the level left
Method in brief: (§7)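 ROS measurement: SH-SY5Y cells exposed to agent and 150 μM H2O2 for 6 h, washed with serum-free medium and loaded with 20 μM carboxy-H2DCFDA for 1 h at 37 °C, then PBS for 30 min. Fluorescence read by plate reader. Vitamin E 25 μM as positive control. Triplicate, three independent times; percentage of untreated control.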

[14] = tested on: SH-SY5Y; test: Inhibition of mPTP opening in human SH-SY5Y cells assessed as increase in calcein fluorescence signal by flow cytometry analysis relative to control; type: cell-based; details: dose or concentration not given here
Method in brief: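 mPTP assay: detached SH-SY5Y cells in PBS with 0.6 mM CaCl2 loaded with calcein-AM for 15 min at 37 °C. 0.4 mM CoCl2 plus 0.001 μM agent added for 15 min, then 1 mM TBHP for 3 min.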

[15] = tested on: SH-SY5Y; test: Antioxidant activity in human SH-SY5Y cells assessed as recovery of H2O2 decreased GSH level at 0.001 to 1 uM incubated for 30 min by fluorescence based microplate reader assay; type: functional, cell-based; details: dose 0.001-1 µM
[16] = biological target: T1, Peroxisome proliferator-activated receptor gamma (Homo sapiens); test: Activation of PPARgamma in human SH-SY5Y cells assessed as increase in superoxide dismutase 1 mRNA expression at 0.001 uM incubated for 6 hrs by qPCR analysis; type: cell-based; details: filed as activator; method in brief: as §2
[17] = tested on: SH-SY5Y; test: Inhibition of H2O2 induced ROS release in human SH-SY5Y cells at 0.001 to 1 uM incubated for 6 hrs by carboxy-H2DCFDA staining based assay; type: functional; design: scale not given: the % may be the effect or the level left; details: dose 0.001-1 µM; method in brief: as §7
[18] = biological target: T1, Peroxisome proliferator-activated receptor gamma (Homo sapiens); test: Activation of PPARgamma in human SH-SY5Y cells assessed as transcription activity at 0.001 to 0.1 uM incubated for 6 hrs; type: cell-based; details: filed as activator, dose 0.001-0.1 µM; method in brief: as §4
[19] = tested on: SH-SY5Y; test: Antioxidant activity in human SHSY-5Y cells assessed as protection against H2O2 induced loss of cell viability at 0.01 uM incubated for 6 hrs in presence of H2O2 by MTT assay (reference value: 76 +/- 4%); type: functional; method in brief: as §3
[20] = tested on: SH-SY5Y; test: Antioxidant activity in human SH-SY5Y cells assessed as reversal of H2O2 induced mitochondrial membrane depolarization at 0.001 uM incubated for 6 hrs by TMRM staining based microplate reader analysis (reference value: 76 +/- 2%); type: functional; method in brief: as §6
[21] = tested on: SH-SY5Y; test: Antioxidant activity in human SH-SY5Y cells assessed as protection against H2O2 induced loss of cell viability at 0.001 uM incubated for 6 hrs in presence of H2O2 by MTT assay (reference value: 76 +/- 4%); type: functional; method in brief: as §3
[22] = tested on: SH-SY5Y; test: Inhibition of H2O2 induced ROS release in human SH-SY5Y cells at 0.001 uM incubated for 6 hrs by carboxy-H2DCFDA staining based assay; type: functional; design: scale not given: the % may be the effect or the level left; method in brief: as §7
[23] = tested on: SH-SY5Y; test: Antioxidant activity in human SH-SY5Y cells assessed as protection against H2O2 induced loss of cell viability at 25 uM incubated for 6 hrs in presence of H2O2 by MTT assay; type: functional, cell-based; method in brief: as §3
[24] = tested on: SH-SY5Y; test: Inhibition of H2O2 induced ROS release in human SH-SY5Y cells at 25 uM incubated for 6 hrs by carboxy-H2DCFDA staining based assay; type: functional, cell-based; design: scale not given: the % may be the effect or the level left; method in brief: as §7

Compound | Activity [1] [%] | Activity [2] | Activity [6] | Activity [8] [%] | Activity [9] | Activity [10] | Activity [3] | inhibition [4] | Activity [7] [%] | Activity [11] | Activity [12] | Activity [13] [%] | inhibition [14] [%] | further results
CC(C)(C)OO | – | – | – | – | – | – | – | – | – | – | – | – | 54 | –
CN(CCOc1ccc(CC2SC(=O)NC2=O)cc1)c1ccccn1 (centres undefined) | – | – | – | 139 | – | – | – | – | – | – | – | – | – | –
VITAMIN E | – | – | – | – | – | – | – | – | – | – | – | – | – | Activity [23]: 106%; Activity [24]: 101%

Now from value to compound, other results behind:

Activity [1] [%] | Activity [2] | Activity [6] | Activity [8] [%] | Activity [9] | Activity [10] | Compound | Activity [3] | inhibition [4] | Activity [7] [%] | Activity [11] | Activity [12] | Activity [13] [%] | inhibition [14] [%] | further results
151 | Active | Active | 177 | Active | Active | O=C(NCCSSCCNC(=O)/C(Cc1cc(O)c(O)c(Br)c1)=N\O)/C(Cc1ccc(O)c(Br)c1)=N\O | Active | inactive | 117 | Non-Toxic | Active | 99 | – | Activity [5]: 130%
180 | Active | Active | – | Active | Active | O=C(NCCSSCCNC(=O)/C(Cc1cc(Br)c(O)c(-c2cc(C/C(=N\O)C(=O)NCCSSCCNC(=O)/C(Cc3ccc(O)c(Br)c3)=N/O)cc(Br)c2O)c1)=N/O)/C(Cc1ccc(O)c(Br)c1)=N/O [BISAPRASIN] | Active | inactive | – | Non-Toxic | Active | – | 92 | Activity [15]: Active; Activity [16]: Active; Activity [17]: 87%; Activity [18]: Active
136 | Active | Active | 150 | – | Active | O=C(NCCSSCCNC(=O)/C(Cc1ccc(O)c(Br)c1)=N/O)/C(Cc1ccc(O)c(Br)c1)=N/O [PSAMMAPLIN A] | – | inactive | 120 | Non-Toxic | – | 96 | – | Activity [19]: 96%; Activity [20]: 100%; Activity [21]: 100%; Activity [22]: 101%
